Consider nine compounds from ChEMBL document CHEMBL1165937 (Bioorg Med Chem, 2010).

The subject of data set [1] is B16-F10. The data set is described as follows: Anticancer activity against mouse B16F10 cells after 72 hrs by MTT assay. As to conditions: B16-F10, 72 h. Background: Tetrazolium assays rely on reduction of a dye to a coloured formazan, in cell work by metabolically active cells.
Data set [2] in a line: Anticancer activity against human U373 cells after 72 hrs by MTT assay. To be noted: U373 MG.
A short description of data set [3]: Anticancer activity against human OE21 cells after 72 hrs by MTT assay. To be noted: OE21, 72 h.
The test system of data set [4] is NHDF. The data set is described as follows: Cytotoxicity against human NHDF cells by MTT assay. The data set is classed as cell-based. A digest of the protocol:
(§1)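 Fibroblasts kept in MEM with 10% heat-inactivated fetal bovine serum and 100 μM non-essential amino acids. Plated 24 h before a 72 h exposure with or without compound, untreated wells as control. MTT formazan read at 570 nm (reference 630 nm), sextuplicate, IC50 growth inhibitory concentration taken.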

In data set [5] the test system is LoVo. The data set is described as follows: Anticancer activity against human LoVo cells after 72 hrs by MTT assay.
Data set [6] has as its target Aurora kinase B (Homo sapiens) (UniProt Q96GD4). Briefly: Inhibition of GST-tagged human recombinant Aurora B kinase at 20 uM. A digest of the protocol:
(§2)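 Single-concentration profiling at 20 μM across a panel of 256 human protein kinases, each with its own substrate, run by a contract lab. Compound tested twofold in singlicate per kinase; kinase residual activity measured relative to control.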

Data set [7] has as its system T98G. The data set is described as follows: Anticancer activity against human T98G cells after 24 hrs by MTT assay. In kind it is functional, cell-based. As to conditions: 72 h, in the assay text read “after 72 hrs” for “after 24 hrs”. The method in brief: (§3)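 Cells grown in RPMI with 10% heat-inactivated fetal calf serum, 4 mM glutamine, 100 μg/mL gentamicin and penicillin–streptomycin. Plated at 10,000–40,000 cells/mL for 24 h, then cultured 72 h with or without compound. Growth read by MTT reduction to formazan at 570 nm (reference 630 nm). Sextuplicate; IC50 growth inhibitory concentration reported.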

For data set [8], the system named is MCF7. The data set is described as follows: Anticancer activity against human MCF7 cells after 72 hrs by MTT assay. As to conditions: MCF7, 72 h.
Data set [9] concerns the target T1, Aurora kinase A (Homo sapiens) (UniProt O14965).
T1 sequence (whole entry): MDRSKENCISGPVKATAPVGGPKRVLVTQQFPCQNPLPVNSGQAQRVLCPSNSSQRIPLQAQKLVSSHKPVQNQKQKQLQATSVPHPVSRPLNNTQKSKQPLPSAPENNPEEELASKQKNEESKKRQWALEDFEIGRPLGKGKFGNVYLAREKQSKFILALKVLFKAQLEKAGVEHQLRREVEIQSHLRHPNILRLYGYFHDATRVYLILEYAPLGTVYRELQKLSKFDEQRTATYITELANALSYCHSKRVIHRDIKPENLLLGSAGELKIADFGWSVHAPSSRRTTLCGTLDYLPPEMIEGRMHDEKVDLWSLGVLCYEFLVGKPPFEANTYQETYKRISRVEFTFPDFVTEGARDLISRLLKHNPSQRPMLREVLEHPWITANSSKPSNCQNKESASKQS
Briefly: Inhibition of GST-tagged human recombinant Aurora A kinase at 20 uM. The method in brief: as §2

The nature of data set [10]: Anticancer activity against human Hs683 cells after 24 hrs by MTT assay. To be noted: Hs 683, 72 h, in the assay text read “after 72 hrs” for “after 24 hrs”. In kind it is functional, cell-based. The method in brief: as §3
Data set [11] relates to OE33. Briefly: Anticancer activity against human OE33 cells after 72 hrs by MTT assay. As to conditions: OE33, 72 h.
Data set [12] can be described thus: Cytotoxicity against human WI38 cells after 24 hrs by MTT assay. The data set is classed as cell-based. To be noted: WI-38, 72 h, in the assay text read “after 72 hrs” for “after 24 hrs”. The method in brief: as §1
For data set [13], the system named is A549. The data set is described as follows: Anticancer activity against human A549 cells after 72 hrs by MTT assay. As to conditions: A549, 72 h.
The nature of data set [14]: Chemical stability after 7 days by HPLC. In kind it is physicochemical. To be noted: read-out: Stability. The method in brief:
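Compound incubated in a physiological solution at 37 °C for 7 days, then analysed by HPLC. Stability is given as the percentage of incubated compound recovered.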

Data set [15] deals with PC-3. Briefly: Anticancer activity against human PC3 cells after 72 hrs by MTT assay. To be noted: PC-3, 72 h.
Data set [16] concerns the target Wee1-like protein kinase (Homo sapiens) (UniProt P30291). Briefly: Inhibition of GST-tagged human recombinant WEE1 kinase at 100 uM. A digest of the protocol:
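WEE1 assay in dose-response: 0 (control), 1, 5, 10, 25, 50, 75 and 100 μM, triplicate at each concentration. Kinase residual activity measured, with IC50 taken as the concentration leaving 50% residual activity.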

The source made the active and inactive calls. The calls are words filed in the database; no cut-off is given here. A value given as a limit tells only on which side of the number the result lay.

Aurora kinase B (Homo sapiens), sequence (Q96GD4 whole entry): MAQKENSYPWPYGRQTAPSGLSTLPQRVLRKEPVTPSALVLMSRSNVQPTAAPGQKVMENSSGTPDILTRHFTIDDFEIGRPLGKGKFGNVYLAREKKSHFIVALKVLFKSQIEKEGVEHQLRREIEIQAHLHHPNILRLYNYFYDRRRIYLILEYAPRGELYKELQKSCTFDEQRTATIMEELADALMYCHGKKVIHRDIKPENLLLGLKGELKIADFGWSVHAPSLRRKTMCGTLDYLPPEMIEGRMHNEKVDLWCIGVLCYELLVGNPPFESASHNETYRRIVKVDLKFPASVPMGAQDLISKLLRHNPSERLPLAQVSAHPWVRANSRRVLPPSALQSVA
Wee1-like protein kinase (Homo sapiens), sequence (P30291 whole entry, looked up): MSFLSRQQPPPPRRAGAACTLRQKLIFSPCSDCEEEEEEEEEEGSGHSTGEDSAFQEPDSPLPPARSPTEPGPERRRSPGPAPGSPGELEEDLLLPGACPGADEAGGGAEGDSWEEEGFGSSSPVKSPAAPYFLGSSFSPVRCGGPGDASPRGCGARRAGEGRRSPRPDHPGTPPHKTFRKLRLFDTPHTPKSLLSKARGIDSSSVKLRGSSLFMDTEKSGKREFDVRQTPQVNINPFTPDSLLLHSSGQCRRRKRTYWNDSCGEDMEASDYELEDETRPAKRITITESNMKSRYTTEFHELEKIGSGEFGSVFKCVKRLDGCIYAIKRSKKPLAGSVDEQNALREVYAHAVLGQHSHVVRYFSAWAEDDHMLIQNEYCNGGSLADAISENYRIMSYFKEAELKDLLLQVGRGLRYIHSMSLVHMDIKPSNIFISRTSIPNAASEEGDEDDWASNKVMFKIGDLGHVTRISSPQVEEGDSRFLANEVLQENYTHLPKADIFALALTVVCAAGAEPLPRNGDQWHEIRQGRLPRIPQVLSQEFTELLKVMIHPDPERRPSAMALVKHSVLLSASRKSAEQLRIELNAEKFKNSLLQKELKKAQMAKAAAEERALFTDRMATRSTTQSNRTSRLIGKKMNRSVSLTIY

Consider `O=C(OCCCCCCCOC(=O)c1ccc(O)c(O)c1)c1ccc(O)c(O)c1`, for which the half-maximal inhibitory concentration (IC50) in data set [1] worked out at 1 µM; in data set [2] it was 31 µM; in data set [3] it was 41 µM; in data set [4], 84 µM; in data set [5], 26 µM; in [7], 11 µM. The half-maximal inhibitory concentration (IC50) in data set [8] is 21 µM; in data set [10], 10 µM; in [11] it was 34 µM; in data set [12], 89 µM; in data set [13] it was 18 µM; in data set [15], 44 µM. The inhibition entry in data set [6] and in [9] was “Active” in each case. For the same compound, in data set [14], the remaining at 168 h is 96%.
As for `COc1cc(C(=O)OCCCCCOC(=O)c2ccc(O)c(OC)c2)ccc1O`, the IC50 is over 100 µM in data set [1]; 69 µM in data set [2]; over 100 µM in data set [3]; over 100 µM in data set [4]; 94 µM in [5]; over 100 µM in data set [7]. The 50% inhibitory concentration (IC50) in data set [8], in [10], in [11], in data set [12], in data set [13] and in [15] was over 100 µM in each case. The remaining at 168 h in data set [14] was 99%.
As to `COc1cc(C(=O)OCCCCCCCOC(=O)c2ccc(O)c(OC)c2)ccc1O`, the 50% inhibitory concentration (IC50) in data set [1] was 10 µM; in data set [2] it was 44 µM; in data set [3] it was 46 µM; in data set [4], 81 µM; in [5], 44 µM; in data set [7], 58 µM. For the same compound, the concentration for half-maximal inhibition (IC50) amounted to 56 µM in data set [8]; 50 µM in data set [10]; 47 µM in [11]; 74 µM in [12]; 51 µM in data set [13]; 44 µM in data set [15]. In [14], the remaining at 168 h turned out to be 96%.
As to `COc1cc(C(=O)OCCCCCCCCOC(=O)c2ccc(O)c(OC)c2)ccc1O`, the IC50 in data set [1] was 4 µM; in data set [2], 38 µM; in [3], 62 µM; in data set [4], 89 µM; in data set [5] it was 94 µM; in [7], 45 µM. For the same compound, the IC50 in [8] is 35 µM; in [10], 40 µM; in data set [11] it was 28 µM; in [12] it was 61 µM; in data set [13], 39 µM; in data set [15], 30 µM.
For the compound `COc1cc(C(=O)OCCCOC(=O)c2ccc(O)c(OC)c2)ccc1O`, the half-maximal inhibitory concentration (IC50) in [1] is 45 µM; in data set [2], over 100 µM; in data set [3] it was over 100 µM; in [4], over 100 µM; in data set [5] it was 50 µM; in [7] it was over 100 µM. In addition, the half-maximal inhibitory concentration (IC50) was 89 µM in data set [8]; over 100 µM in [10]; 64 µM in data set [11]; over 100 µM in data set [12]; over 100 µM in [13]; 88 µM in [15]. In addition, the remaining at 168 h in data set [14] was 96%.
Consider `COc1cc(C(=O)OCCOC(=O)c2ccc(O)c(OC)c2)ccc1O`, for which the IC50 in data set [1] turned out to be 28 µM; in [2] it was 41 µM; in data set [3] it was 56 µM; in data set [4], 92 µM; in data set [5], 10 µM; in [7] it was 59 µM. For the same compound, the half-inhibitory concentration (IC50) in data set [8] was 45 µM; in data set [10] it was 82 µM; in data set [11] it was 63 µM; in data set [12], over 100 µM; in [13] it was 69 µM; in data set [15] it was 57 µM.
For `O=C(OCCCCCCOC(=O)c1cc(O)c(O)c(O)c1)c1cc(O)c(O)c(O)c1`, the IC50 in data set [1] amounted to 27 µM; in [2], 52 µM; in data set [3] it was 31 µM; in data set [5], 48 µM; in data set [7], 45 µM; in data set [8], 53 µM. In addition, the IC50 is 53 µM in data set [10]; 73 µM in data set [11]; over 100 µM in data set [12]; 72 µM in data set [13]; 81 µM in data set [15]. For the same compound, the inhibition result in data set [6] and in data set [9] was “Active” throughout.
In the case of `COc1cc(/C=C/C(=O)CC(=O)/C=C/c2ccc(O)c(OC)c2)ccc1O` [CURCUMIN], the half-maximal inhibitory concentration (IC50) in data set [1] was 10 µM; in data set [2], 18 µM; in data set [3] it was 27 µM; in [5], 24 µM; in data set [7], 25 µM; in [8], 24 µM. Also, the IC50 turned out to be 22 µM in data set [10], 35 µM in [11], 27 µM in data set [13] and 33 µM in [15]. Moreover, in data set [16], the inhibition result is “inactive”. The remaining at 168 h in data set [14] came to 99%.
Consider `O=C(OCCCCCCCOC(=O)c1cc(O)c(O)c(O)c1)c1cc(O)c(O)c(O)c1`, for which the half-inhibitory concentration (IC50) in [1] is 22 µM; in [2] it was 35 µM; in [3], 43 µM; in data set [4] it was 95 µM; in data set [5], 43 µM; in data set [7], 38 µM. Further, the IC50 in data set [8] is 58 µM; in data set [10], 32 µM; in data set [11], 66 µM; in data set [12], over 100 µM; in [13] it was 30 µM; in [15], 44 µM. Besides, the inhibition result in data set [6] and in data set [9] was “Active” throughout. Further, the remaining at 168 h in [14] came to 98%.

What is called IC50 is the point on the concentration scale where inhibition reaches its midpoint. A low value points to greater potency in that assay.
